pIC50: −log10 of the molar value.
Molecular target: T1, Polyunsaturated fatty acid 5-lipoxygenase (Rattus norvegicus, UniProt P12527)
T1 sequence (P12527 whole entry): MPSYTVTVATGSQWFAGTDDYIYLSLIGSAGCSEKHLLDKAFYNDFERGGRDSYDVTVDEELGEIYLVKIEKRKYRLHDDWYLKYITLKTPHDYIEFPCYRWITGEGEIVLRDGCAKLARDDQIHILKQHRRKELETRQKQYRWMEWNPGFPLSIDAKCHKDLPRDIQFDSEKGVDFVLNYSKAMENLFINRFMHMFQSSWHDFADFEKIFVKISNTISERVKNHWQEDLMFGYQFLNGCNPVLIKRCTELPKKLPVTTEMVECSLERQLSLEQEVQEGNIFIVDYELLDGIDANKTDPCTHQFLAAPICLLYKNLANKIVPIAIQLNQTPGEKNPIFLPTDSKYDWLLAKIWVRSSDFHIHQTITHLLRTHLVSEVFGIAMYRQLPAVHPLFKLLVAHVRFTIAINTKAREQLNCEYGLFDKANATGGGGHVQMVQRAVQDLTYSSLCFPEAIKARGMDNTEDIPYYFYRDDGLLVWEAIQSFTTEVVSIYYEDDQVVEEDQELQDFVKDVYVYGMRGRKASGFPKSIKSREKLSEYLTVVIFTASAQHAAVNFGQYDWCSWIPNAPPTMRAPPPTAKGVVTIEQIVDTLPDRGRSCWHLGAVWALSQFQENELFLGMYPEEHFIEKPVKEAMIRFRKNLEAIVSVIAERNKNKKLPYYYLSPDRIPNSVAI
Assay: In vitro inhibitory activity against 5-lipoxygenase in rat basophilic leukemia cells(RBL-1)
Method in brief: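 Enzyme source: sonicated lysate of trypsin-harvested adherent RBL-1 cells (3.0 × 10^7 cells/mL in 10 mM BES, 10 mM PIPES, 1 mM EDTA, pH 6.8), 20000g 20-min supernatant. Compounds in DMSO preincubated with enzyme 20 min at 37 °C in buffer with 0.7 mM CaCl2, 100 mM NaCl. Radiolabelled 5-HETE counted after chromatography, corrected via [3H]5-HETE recovery.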

**Q.** CC(C)Cc1ccc(C(Cc2ccccc2)C(=O)N(C)O)cc1 (stereo unspecified) was tested. Which pIC50 did it give?
**A.** 5.82
